This note sets out measurements from ChEMBL document CHEMBL1127292, “Inhibition of myeloperoxidase release from rat polymorphonuclear leukocytes by a series of azachalcone derivatives” (J Med Chem, 1994).

The pIC50 is the IC50 on a negative log10 scale, so that one unit is a factor of ten. Read a low pIC50 as a large IC50. As usually defined, the inhibition is the percentage by which the read-out fell short of the control.

pIC50: −log10 of the molar value. Where only a bound is given, the exact number is not on record here.

The species entered for assay [1] is Rattus norvegicus. As to the kind of experiment: Ability to inhibit N-formyl-methionyl-leucyl-phenylalanine (fMLP)-stimulated release of myeloperoxidase (MPO) from rat polymorphonuclear leukocytes (PMN). The class given is functional. A digest of the protocol: (§1)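 Peritoneal PMN were taken from Harlan Sprague-Dawley rats (150-250 g), with >90% viability by trypan blue and >90% PMN by Wright-Giemsa stain. Cells in suspension (2 × 10^7 cells/mL) were stimulated with 0.1 μM fMLP for 30 min at 37 °C in the presence of test agent. MPO in the supernatant was measured by MPO-catalyzed oxidation of o-dianisidine.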

The species entered for assay [2] is Rattus norvegicus. The assay can be described thus: Tested for ability at 50 uM to inhibit N-formyl-methionyl-leucyl-phenylalanine (fMLP) stimulated release of Myeloperoxidase (MPO) from rat polymorphonuclear leukocytes (PMN). The class given is functional. A digest of the protocol:
as §1

Take `COc1cc(C(=O)/C=C/c2ccccn2)cc(OC)c1OC`: the pIC50 in assay [1] is 4.74.

With `O=C1c2ccccc2-c2cccc(-c3cccnc3)c21`, the pIC50 in assay [1] was below 4.00.

Consider `COc1cc(/C=C\C(=O)c2ccncc2)cc(OC)c1OC`, for which 50 µM produced 28% inhibition in assay [2].

In assay [1], `COc1cc(C(=O)/C=C/c2cc[n+](C)cc2)cc(OC)c1OC` gave a pIC50 below 4.30.

The molecule `COc1cc(C(O)/C=C/c2ccncc2)cc(OC)c1OC` (stereo not drawn) had a pIC50 in assay [1] below 4.00.

In assay [1], `COc1cc(C(=O)/C=C(\C)c2ccncc2)cc(OC)c1OC` had a pIC50 below 4.00.

In assay [1], `O=C(/C=C/c1ccncc1)c1ccc(C(F)(F)F)cc1` gave a pIC50 of 3.69.

`O=C1c2ccccc2-c2ccc(-c3cccnc3)cc21`: the pIC50 in assay [1] was below 4.00.

Turning to `CN(C)c1cccc(C(=O)/C=C/c2ccncc2)c1`, the pIC50 in assay [1] is 4.72.

In assay [1], `O=C(C#Cc1ccncc1)c1ccccc1` had a pIC50 of 4.80. The pIC50 values of the last two molecules are within 0.2 log units of each other.

`O=C(/C=C/c1ccncc1)c1cccs1` showed a pIC50 in assay [1] of 4.52.

In assay [1], `O=C(c1ccccc1)c1ccc2ncccc2c1` had a pIC50 below 4.00.

For `COc1cc(C(=O)CCc2ccncc2)cc(OC)c1OC`, in assay [1], the pIC50 was below 4.00.

`O=C(/C=C/c1ccncc1)c1ccc(Cl)cc1`: in assay [1], the pIC50 was 4.22.

With `CC(C)(C)c1ccc(C(=O)/C=C/c2ccncc2)cc1`, the pIC50 in assay [1] was 4.33.

In the case of `CO/N=C(\C=C\c1ccncc1)c1cc(OC)c(OC)c(OC)c1`, the pIC50 in assay [1] was below 4.00.

As for `O=c1cc(-c2cccnc2)oc2ccccc12`, the pIC50 in assay [1] was below 4.00.

As for `CSc1ccc(C(=O)/C=C/c2ccncc2)cc1`, the pIC50 in assay [1] was 4.48.

For the molecule `O=C(/C=C/c1ccncc1)c1cccc(Cl)c1`, the pIC50 in assay [1] is 4.16. This pIC50 is 0.32 log units lower than that of the molecule before.

In turn, `COc1cc(C(=O)/C=C/c2cccnc2)cc(OC)c1OC` showed a pIC50 in assay [1] of 4.52.

`N#Cc1ccc(C(=O)/C=C/c2ccncc2)cc1` showed a pIC50 in assay [1] of 3.91. This pIC50 lies 0.61 log units lower than the previous one.

In assay [1], `N#Cc1cccc(C(=O)/C=C/c2ccncc2)c1` showed a pIC50 of 4.07.

`COc1cc(C(=O)/C(C)=C/c2ccncc2)cc(OC)c1OC` gave a pIC50 in assay [1] below 4.00.

In assay [1], `O=C(c1ccccc1)c1ccc(-c2cccnc2)cc1` gave a pIC50 below 4.00.

Molecule `O=C(/C=C/c1ccncc1)c1ccco1` showed a pIC50 in assay [1] of 4.30.

`O=C(/C=C/c1ccncc1)c1ccccc1` gave a pIC50 in assay [1] of 4.31.

Consider `Cc1cccc(C(=O)/C=C/c2ccncc2)c1`, for which the pIC50 in assay [1] was 4.41.

`COc1cc(C(=O)/C=C/c2ccncc2)cc(OC)c1OC` had a pIC50 in assay [1] of 5.15.

Regarding `CN(C)c1ccc(C(=O)/C=C/c2ccncc2)cc1`, the pIC50 in assay [1] was 4.96. This pIC50 and that of the molecule before are within 0.2 log units of each other.

On to `O=C(/C=C/c1ccncc1)c1cccc(C(F)(F)F)c1`, for which the pIC50 in assay [1] is 4.39.

`C(=C\c1noc2ccccc12)/c1ccncc1` gave a pIC50 in assay [1] below 4.00.

`O=C(c1ccccc1)c1cccc(-c2cccnc2)c1` showed a pIC50 in assay [1] below 4.00.

For `O=C(c1ccccc1)c1ccccc1-c1cccnc1`, the pIC50 in assay [1] was below 4.00.
